Published values collected from several papers.
Each line is one published result; the experiments were not run side by side. Converted amounts (≈) assume the structure as drawn.

Structure (SMILES) | target or system | test | conditions | endpoint | result
COc1ccc2/c(=N/c3ccccc3NC(=O)[C@@H](N)CO)cc(-c3ccc4c(c3)OCCO4)oc2c1 | HCT-116 | cell growth or viability, CCK-8 | 1 µM | inhibition | 14.7%
C[C@@H]1[C@H](O)[C@@H](C)/C=C/C=C/C=C/C=C/C=C/C=C/C=C/[C@H](O[C@@H]2O[C@H](C)[C@@H](O)[C@H](N)[C@@H]2O)C[C@@H]2O[C@](O)(C[C@@H](O)C[C@@H](O)[C@H](O)CC[C@@H](O)C[C@@H](O)CC(=O)O[C@H]1C)C[C@H](O)[C@H]2C(=O)O | Leishmania infantum | parasite growth, MTT | promastigote | IC50 | 1490 nM
O=C1OC[C@H]2OC(O)[C@H](O)[C@@H](O)[C@@H]2OC(=O)c2cc(O)c(O)c(O)c2-c2c(O)c(O)c3oc(=O)c4c(c(O)c(O)c5oc(=O)c2c3c54)-c2c1cc(O)c(O)c2O (mixture of isomers) | Streptococcus mutans | microbial killing, broth dilution |  | MBC | 400 µg/mL
Nc1nc2ccc(-c3c/c(=N\c4ccccc4NC(=O)CCN4CCOCC4)c4ccccc4o3)cc2o1 | HCT-116 | cell growth or viability, CCK-8 | 1 µM | inhibition | -4.11%
O=c1oc2c(O)c(O)cc3c(=O)oc4c(O)c(O)cc1c4c23 | Streptococcus mutans | microbial killing, broth dilution |  | MBC | 200 µg/mL (≈ 662 µM)
COc1ccc2oc(-c3ccc4nc(N)oc4c3)c/c(=N\c3ccccc3NC(=O)CCN)c2c1 | HCT-116 | cell growth or viability, CCK-8 | 1 µM | inhibition | 45.5%
Oc1cc(O)c2c(c1)O[C@H](c1cc(O)c(O)c(O)c1)[C@@H](O)C2 | Streptococcus mutans | microbial growth, broth dilution | 24 h | MIC | 100 µg/mL (≈ 327 µM)
NCC(=O)Nc1ccccc1/N=c1\cc(-c2ccc3c(c2)OCO3)oc2ccccc12 | HCT-116 | cell growth or viability, CCK-8 | 1 µM | inhibition | 4.94%
CC[C@H]1OC(=O)[C@H](C)[C@@H](O[C@H]2C[C@@](C)(OC)[C@@H](O)[C@H](C)O2)[C@H](C)[C@@H](O[C@@H]2O[C@H](C)C[C@H](N(C)C)[C@H]2O)[C@](C)(O)C[C@@H](C)/C(=N\OCOCCOC)[C@H](C)[C@@H](O)[C@]1(C)O | Streptococcus pyogenes | microbial growth | clinical isolate | MIC90 | 2 µg/mL (≈ 2.39 µM)
CCOc1ccc(Nc2c3c(nc4ccccc24)CCC3)cc1 | Leishmania infantum | parasite growth, MTT | promastigote | EC50 | 645 nM
COc1ccc2/c(=N/c3ccccc3NC(=O)CN)cc(-c3ccc4c(c3)OCCO4)oc2c1 | HCT-116 | cell growth or viability, CCK-8 | 1 µM | inhibition | 11.4%
c1ccc(Oc2ccc(Nc3c4c(nc5ccccc35)CCC4)cc2)cc1 | Leishmania infantum | parasite growth, MTT | promastigote | EC50 | 539 nM
O=C(Nc1ccccc1/N=c1\cc(-c2ccc3c(c2)OCO3)oc2ccccc12)N1CCNCC1 | HCT-116 | cell growth or viability, CCK-8 | 1 µM | inhibition | 15.1%
COc1ccc(NC(=O)Nc2ccc(-c3cn(Cc4ccc(Cl)cc4)nn3)cc2)cc1 | PC-9 | cell growth or viability, CCK-8 | 50 µM, 72 h | viability | 87.3%
C[C@@H]1O[C@@H](OC[C@H]2O[C@@H](Oc3c(-c4ccc(O)c(O)c4)oc4cc(O)cc(O)c4c3=O)[C@H](O)[C@@H](O)[C@@H]2O)[C@H](O)[C@H](O)[C@H]1O | Streptococcus mutans | microbial growth, disc diffusion | 500 µg/disc | inhibition zone | 14 mm
CN[C@H](CC(C)C)C(=O)N[C@H]1C(=O)N[C@@H](CC(N)=O)C(=O)N[C@H]2C(=O)N[C@H]3C(=O)N[C@H](C(=O)N[C@H](C(=O)O)c4cc(O)cc(O)c4-c4cc3ccc4O)[C@H](O)c3ccc(c(Cl)c3)Oc3cc2cc(c3O[C@@H]2O[C@H](CO)[C@@H](O)[C@H](O)[C@H]2O[C@H]2C[C@](C)(N)[C@H](O)[C@H](C)O2)Oc2ccc(cc2Cl)[C@H]1O | Streptococcus pyogenes | microbial growth | clinical isolate | MIC90 | 1 µg/mL (≈ 0.69 µM)
O=C1O[C@H]2[C@@H]3OC(=O)c4cc(O)c(O)c(O)c4-c4c(O)c(O)c5oc(=O)c6c(c(O)c(O)c7oc(=O)c4c5c76)-c4c(cc(O)c(O)c4O)C(=O)OC[C@H]3OC(O)[C@@H]2OC(=O)c2cc(O)c(O)c(O)c2-c2c1cc(O)c(O)c2O (mixture of isomers) | Streptococcus mutans | microbial killing, broth dilution |  | MBC | 200 µg/mL
Cc1nc(Nc2ncc(C(=O)Nc3c(C)cccc3Cl)s2)cc(N2CC[C@H](O)C2)n1 | JVM13 | cell growth or viability, ATP luminescence | 10 µM, 72 h | inhibition | 32%
